Assay results reported in ChEMBL document CHEMBL1772969, “Synthesis, structure-activity relationship, and antimalarial activity of ureas and thioureas of 15-membered azalides” (J Med Chem, 2011).

Tests used:
Plasmodium falciparum [1] = assay: Antimalarial activity against multidrug-resistant Plasmodium falciparum TM91C235 after 48 hrs by [3H]hypoxanthine incorporation assay; format: functional, organism-based
Method in brief: (§1)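 [3H]hypoxanthine incorporation assay (Desjardins method, Milhous modification) with 48 h drug exposure. Compounds and controls were 2-fold diluted across 11 concentrations. IC50 was fitted by nonlinear logistic dose-response. Values are averaged where multiple results were generated, with relative errors usually <30%.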

Plasmodium falciparum [2] = assay: Antimalarial activity against chloroquine-sensitive Plasmodium falciparum D6 after 48 hrs by [3H]hypoxanthine incorporation assay; format: functional, organism-based; method in brief: as §1
THP-1 = assay: Cytotoxicity against human THP1 cells after 1 to 4 hrs by MTS assay; format: cell-based
Method in brief: (§2)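 HepG2 and THP-1 cells grown in RPMI 1640 with 10% FBS at 37 °C, 5% CO₂, and passaged twice weekly. Compounds applied as continuous exposure. Viability read by MTS reagent, 1–4 h incubation, absorbance at 490 nm; IC₅₀ derived.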

HepG2 = assay: Cytotoxicity against human HepG2 cells after 1 to 4 hrs by MTS assay; format: cell-based; method in brief: as §2
Plasmodium falciparum [3] = assay: Antimalarial activity against chloroquine/pyrimethamine-resistant Plasmodium falciparum W2 after 48 hrs by [3H]hypoxanthine incorporation assay; format: functional, organism-based; method in brief: as §1
[4] = Half life in mouse liver microsomes at 1 uM by LCMS analysis; format: ADME, Microsome
Method in brief: (§3)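 Compound at 1 μM final with 0.5 mg/mL pooled human or mouse liver microsomes, 1.3 mM NADP, 3.3 mM MgCl₂, 0.1 M PBS pH 7.4. Reaction started with 1 U/mL G6PD, shaken at 37 °C. Aliquots quenched with cold acetonitrile at 0, 10, 20, 30 and 60 min and quantified by LCMS. t₁/₂ taken from log plot of total ion chromatogram area remaining.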

[5] = Half life in human liver microsomes at 1 uM by LCMS analysis; format: ADME, Microsome; method in brief: as §3

Row | SMILES | IC50 (Plasmodium falciparum [1]) [nM] | IC50 (Plasmodium falciparum [2]) [nM] | IC50 (THP-1) [nM] | IC50 (HepG2) [nM] | IC50 (Plasmodium falciparum [3]) [nM] | half-life at 1 µM [4] [h] | half-life at 1 µM [5] [h]
1 | CC[C@H]1OC(=O)[C@H](C)[C@@H](O[C@H]2C[C@@](C)(OC)[C@@H](O)[C@H](C)O2)[C@H](C)[C@@H](O[C@@H]2O[C@H](C)C[C@H](N(C)C)[C@H]2O)[C@](C)(O)C[C@@H](C)CN(CCNC(=O)NCCc2ccccc2)[C@H](C)[C@@H](O)[C@]1(C)O | 243 | 546 | 45000 | > 50000 | 105 | > 2 | > 2
2 | CC[C@H]1OC(=O)[C@H](C)[C@@H](O[C@H]2C[C@@](C)(OC)[C@@H](O)[C@H](C)O2)[C@H](C)[C@@H](O[C@@H]2O[C@H](C)C[C@H](N(C)C)[C@H]2O)[C@](C)(O)C[C@@H](C)CN(CCCNC(=O)NC(C)C)[C@H](C)[C@@H](O)[C@]1(C)O | > 5700 | > 1420 | – | – | > 5700 | > 2 | > 2
3 | CC[C@H]1OC(=O)[C@H](C)[C@@H](O[C@H]2C[C@@](C)(OC)[C@@H](O)[C@H](C)O2)[C@H](C)[C@@H](O[C@@H]2O[C@H](C)C[C@H](N(C)C)[C@H]2O)[C@](C)(O)C[C@@H](C)CN(CCNC(=O)NCc2ccccc2)[C@H](C)[C@@H](O)[C@]1(C)O | 170 | 320 | 35000 | > 50000 | 287 | > 2 | > 2
4 | CC[C@H]1OC(=O)[C@H](C)[C@@H](O[C@H]2C[C@@](C)(OC)[C@@H](O)[C@H](C)O2)[C@H](C)[C@@H](O[C@@H]2O[C@H](C)C[C@H](N(C)C)[C@H]2O)[C@](C)(O)C[C@@H](C)CN(CCN(CCC#N)C(=O)Nc2ccc3ccccc3c2)[C@H](C)[C@@H](O)[C@]1(C)O | 224 | 525 | 13000 | 11000 | 125 | > 2 | > 2
5 | CC[C@H]1OC(=O)[C@H](C)[C@@H](O[C@H]2C[C@@](C)(OC)[C@@H](O)[C@H](C)O2)[C@H](C)[C@@H](O[C@@H]2O[C@H](C)C[C@H](N(C)C)[C@H]2O)[C@](C)(O)C[C@@H](C)CN(CCN(CCC(N)=O)C(=O)Nc2ccc3ccccc3c2)[C@H](C)[C@@H](O)[C@]1(C)O | 39 | 190 | 7000 | 13000 | 62 | > 2 | > 2
6 | CC[C@H]1OC(=O)[C@H](C)[C@@H](O[C@H]2C[C@@](C)(OC)[C@@H](O)[C@H](C)O2)[C@H](C)[C@@H](O[C@@H]2O[C@H](C)C[C@H](N(C)C)[C@H]2O)[C@](C)(O)C[C@@H](C)CN(CCCN(CCC#N)C(=O)Nc2cccc3ccccc23)[C@H](C)[C@@H](O)[C@]1(C)O | 255 | 523 | – | – | 1380 | > 2 | > 2
7 | CC[C@H]1OC(=O)[C@H](C)[C@@H](O[C@H]2C[C@@](C)(OC)[C@@H](O)[C@H](C)O2)[C@H](C)[C@@H](O[C@@H]2O[C@H](C)C[C@H](N(C)C)[C@H]2O)[C@](C)(O)C[C@@H](C)CN(CCNC(=S)NCc2ccccc2)[C@H](C)[C@@H](O)[C@]1(C)O | 106 | 109 | 9000 | 14000 | 72 | > 2 | > 2
8 | CC[C@H]1OC(=O)[C@H](C)[C@@H](O[C@H]2C[C@@](C)(OC)[C@@H](O)[C@H](C)O2)[C@H](C)[C@@H](O[C@@H]2O[C@H](C)C[C@H](N(C)C)[C@H]2O)[C@](C)(O)C[C@@H](C)CN(CCNC(=O)Nc2ccccc2)[C@H](C)[C@@H](O)[C@]1(C)O | 103 | 223 | 27000 | 48000 | 67 | > 2 | > 2
9 | CC[C@H]1OC(=O)[C@H](C)[C@@H](O[C@H]2C[C@@](C)(OC)[C@@H](O)[C@H](C)O2)[C@H](C)[C@@H](O[C@@H]2O[C@H](C)C[C@H](N(C)C)[C@H]2O)[C@](C)(O)C[C@@H](C)CN(CCNC(=O)NC(C)C)[C@H](C)[C@@H](O)[C@]1(C)O | 717 | 1400 | – | – | 2060 | > 2 | > 2
10 | CC[C@H]1OC(=O)[C@H](C)[C@@H](O)[C@H](C)[C@@H](O[C@@H]2O[C@H](C)C[C@H](N(C)C)[C@H]2O)[C@](C)(O)C[C@@H](C)CN(CCNC(=O)Nc2ccc3ccccc3c2)[C@H](C)[C@@H](O)[C@]1(C)O | 106 | 318 | 8000 | 16000 | 99 | > 2 | > 2
11 | CC[C@H]1OC(=O)[C@H](C)[C@@H](O[C@H]2C[C@@](C)(OC)[C@@H](O)[C@H](C)O2)[C@H](C)[C@@H](O[C@@H]2O[C@H](C)C[C@H](N(C)C)[C@H]2O)[C@](C)(O)C[C@@H](C)CN(CCCN(CCC#N)C(=O)Nc2ccc3ccccc3c2)[C@H](C)[C@@H](O)[C@]1(C)O | 116 | 118 | – | – | 178 | > 2 | > 2
12 | CC[C@H]1OC(=O)[C@H](C)[C@@H](O)[C@H](C)[C@@H](O[C@@H]2O[C@H](C)C[C@H](N(C)C)[C@H]2O)[C@](C)(O)C[C@@H](C)CN(CCNC(=S)NCCCc2ccccc2)[C@H](C)[C@@H](O)[C@]1(C)O | 226 | 654 | 7000 | 14000 | 178 | > 2 | > 2
13 | CC[C@H]1OC(=O)[C@H](C)[C@@H](O[C@H]2C[C@@](C)(OC)[C@@H](O)[C@H](C)O2)[C@H](C)[C@@H](O[C@@H]2O[C@H](C)C[C@H](N(C)C)[C@H]2O)[C@](C)(O)C[C@@H](C)CN(CCNC(=S)NCCc2ccccc2)[C@H](C)[C@@H](O)[C@]1(C)O | 128 | 203 | 4000 | 9000 | 102 | > 2 | > 2
14 | CC[C@H]1OC(=O)[C@H](C)[C@@H](O[C@H]2C[C@@](C)(OC)[C@@H](O)[C@H](C)O2)[C@H](C)[C@@H](O[C@@H]2O[C@H](C)C[C@H](N(C)C)[C@H]2O)[C@](C)(O)C[C@@H](C)CN(CCNC(=S)NCCCc2ccccc2)[C@H](C)[C@@H](O)[C@]1(C)O | 82 | 182 | 5000 | 8000 | 52 | > 2 | > 2
15 | CCOC(=O)CCN(CCN1C[C@H](C)C[C@@](C)(O)[C@H](O[C@@H]2O[C@H](C)C[C@H](N(C)C)[C@H]2O)[C@@H](C)[C@H](O[C@H]2C[C@@](C)(OC)[C@@H](O)[C@H](C)O2)[C@@H](C)C(=O)O[C@H](CC)[C@@](C)(O)[C@H](O)[C@H]1C)C(=O)Nc1ccc2ccccc2c1 | 2150 | 773 | 20000 | 23000 | 207 | > 2 | > 2
16 | CC[C@H]1OC(=O)[C@H](C)[C@@H](O[C@H]2C[C@@](C)(OC)[C@@H](O)[C@H](C)O2)[C@H](C)[C@@H](O[C@@H]2O[C@H](C)C[C@H](N(C)C)[C@H]2O)[C@](C)(O)C[C@@H](C)CN(CCNC(=O)Nc2cccc3ccccc23)[C@H](C)[C@@H](O)[C@]1(C)O | 42 | 142 | 14000 | 35000 | 79 | > 2 | > 2
17 | CC[C@H]1OC(=O)[C@H](C)[C@@H](O[C@H]2C[C@@](C)(OC)[C@@H](O)[C@H](C)O2)[C@H](C)[C@@H](O[C@@H]2O[C@H](C)C[C@H](N(C)C)[C@H]2O)[C@](C)(O)C[C@@H](C)CN(CCCN(CCC#N)C(=O)NC(C)C)[C@H](C)[C@@H](O)[C@]1(C)O | 1270 | > 13400 | – | – | > 13400 | > 2 | > 2
18 | CC[C@H]1OC(=O)[C@H](C)[C@@H](O[C@H]2C[C@@](C)(OC)[C@@H](O)[C@H](C)O2)[C@H](C)[C@@H](O[C@@H]2O[C@H](C)C[C@H](N(C)C)[C@H]2O)[C@](C)(O)C[C@@H](C)CN(CCN(CCC#N)C(=S)NCCc2ccccc2)[C@H](C)[C@@H](O)[C@]1(C)O | 369 | 295 | 6000 | 7000 | 64 | > 2 | > 2
19 | CCNC(=O)NCCN1C[C@H](C)C[C@@](C)(O)[C@H](O[C@@H]2O[C@H](C)C[C@H](N(C)C)[C@H]2O)[C@@H](C)[C@H](O[C@H]2C[C@@](C)(OC)[C@@H](O)[C@H](C)O2)[C@@H](C)C(=O)O[C@H](CC)[C@@](C)(O)[C@H](O)[C@H]1C | 978 | 3620 | – | – | 4930 | > 2 | > 2
20 | CC[C@H]1OC(=O)[C@H](C)[C@@H](O[C@H]2C[C@@](C)(OC)[C@@H](O)[C@H](C)O2)[C@H](C)[C@@H](O[C@@H]2O[C@H](C)C[C@H](N(C)C)[C@H]2O)[C@](C)(O)C[C@@H](C)CN(CCNC(=O)NC(C)c2cccc3ccccc23)[C@H](C)[C@@H](O)[C@]1(C)O (stereo partly drawn) | 46 | 179 | 8000 | 10000 | 33 | > 2 | > 2
